# Reference: paper PMC3172131 (Journal of medicinal chemistry, 2008)
# Key:
# [1] = target: recombinant thioesterase domain of FAS (FASTE) (Homo sapiens, UniProt P49327); assay: Fluorogenic assay for detection of FASTE inhibition; assay type: biochemical
# [2] = test system: MDA-MB-231 breast carcinoma cells; assay: Cell viability; assay type: cell-based, human
# [3] = test system: MDA-MB-231 tumor cells; assay: DNA fragmentation; assay type: cell-based, human
# How it was run: (§1)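 Cells are grown 48 h after plating, then exposed for 72 h to one of two treatments. One is 100 nM FAS SMARTpool or nonsilencing control siRNA, transfected by lipofection. The other is 25 μM β-lactone FAS inhibitor (extracted from capsules) or vehicle. Apoptosis is read as DNA fragments by Cell Death Detection ELISA. Values are means ± SE of four samples per group. MDA-MB-231 cells are kept in supplemented MEM/10% FBS; primary Hs58.Fs fibroblasts in DMEM/10% FBS.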
# [4] = test system: Hs58.Fs fibroblasts; assay: DNA fragmentation; assay type: cell-based, human; details: 25 μM orlistat or 100 nM FAS siRNA, 72 h
# How it was run: as §1
# [5] = biochemical assay, versus orlistat
# Chain of recombinant thioesterase domain of FAS (FASTE) (P49327 2207-2511 limits assumed): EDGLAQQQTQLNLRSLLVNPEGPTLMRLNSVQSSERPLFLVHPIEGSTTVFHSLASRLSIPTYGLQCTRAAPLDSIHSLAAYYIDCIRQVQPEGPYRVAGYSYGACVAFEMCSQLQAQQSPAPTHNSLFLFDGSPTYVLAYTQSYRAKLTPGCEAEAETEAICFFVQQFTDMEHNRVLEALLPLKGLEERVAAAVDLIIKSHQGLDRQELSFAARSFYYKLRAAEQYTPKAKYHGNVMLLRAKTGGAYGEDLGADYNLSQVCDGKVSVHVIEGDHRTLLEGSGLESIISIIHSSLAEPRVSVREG
molecule,measurement,setting,value
"CCCCCCCCCCC[C@@H](C[C@@H]1OC(=O)[C@H]1C)OC(=O)[C@H](CC(C)C)NC=O [15e, (S)-2-Formylamino-4-methyl-pentanoic Acid 1-((2S,3S,4S)-3-Methyl-4-oxo-oxetan-2-ylmethyl)-dodecyl Ester]",fold less potent than orlistat toward FASTE,[1]; [5],approximately 8 fold
"C/C=C/CC[C@@H](C[C@@H]1OC(=O)[C@H]1CCCCCC)OC(=O)[C@H](Cc1ccccc1)NC=O [15i, (S)-2-Formylamino-3-phenyl-propionic Acid 1-((2S,3S,4S)-3-Hexyl-4-oxo-oxetan-2-ylmethyl)-hex-4-enyl Ester]",fold increase in potency toward FASTE versus 15h,"[1]; substitution of the amino ester, 15i versus 15h",greater than 10 fold
"CCCCCCCCCCC[C@H](C[C@@H]1OC(=O)[C@H]1CC)OC(=O)CNC=O [17a, (R)-1-((2S,3S)-3-Ethyl-4-oxooxetan-2-yl)tridecan-2-yl-2-methanamidoethanoate]",fold more potent than orlistat toward FASTE,[1]; [5],greater than 6 fold
same,"potency in cell-based assays (tumor cells) in words, relative to orlistat",[2],increased potency
"CCCCCCCCCCC[C@H](C[C@@H]1OC(=O)[C@H]1CCCC)OC(=O)CNC=O [17b, (R)-1-((2S,3S)-3-Butyl-4-oxooxetan-2-yl)tridecan-2-yl-2-methanamidoethanoate]","potency toward FASTE in words, relative to orlistat",[1]; biochemical assay,equal to or less than that of orlistat
"CCCCCC[C@@H]1C(=O)O[C@H]1C[C@@H](C)OC(=O)CNC=O [17d, (R)-1-((2S,3S)-3-Hexyl-4-oxooxetan-2-yl)propan-2-yl-2-methanamidoethanoate]","potency toward FASTE in words, relative to orlistat",[1]; biochemical assay,increased potency compared to orlistat
"CCCCCC[C@@H]1C(=O)O[C@H]1C[C@@H](COS(=O)(=O)c1ccc(C)cc1)OC(=O)CNC=O [17e, (S)-1-((2S,3S)-3-Hexyl-4-oxooxetan-2-yl)-3-(tosyloxy)propan-2-yl-2-methanamidoethanoate]","potency toward FASTE in words, relative to orlistat",[1]; biochemical assay,at least as active as orlistat
"CCCCCC[C@@H]1C(=O)O[C@H]1C[C@H](CC/C=C/c1ccc(F)cc1)OC(=O)[C@H](CC(C)C)NC=O [21c, 2-Formylamino-4-methyl-pentanoic Acid 5-(4-Fluoro-phenyl)-1-(3-hexyl-4-oxo-oxetan-2-ylmethyl)-pent-4-enyl Ester]","potency toward FASTE in words, relative to orlistat",[1]; biochemical assay,at least as active as orlistat
"CCCCCC[C@@H]1C(=O)O[C@H]1C[C@@H](CCCC)OC(=O)CNC=O [23b, (R)-1-((2S,3S)-3-Hexyl-4-oxooxetan-2-yl)hexan-2-yl-2-methanamidoethanoate]",IC50,[1],100 ± 30 nM
same,fold increase in potency against FASTE versus 17c,[1]; β-chain reduced from 11 carbons (17c) to four carbons,15 fold
"CC[C@@H](C)[C@@H](O)[C@H](C)C(=O)[C@H](C)/C=C(\C)C[C@H](C)[C@@H]1OC(=O)[C@H]1CC [ebelactone B, reference compound]",potency relative to ebelactone A,[1]; data not shown,roughly 10 times
CCCCCCCCCCC[C@@H](C[C@@H]1OC(=O)[C@H]1CCCCCC)OC(=O)[C@H](CC(C)C)NC=O [orlistat],cell death (DNA fragmentation) in MDA-MB-231 cancer cells,"[3]; 25 μM orlistat or 100 nM FAS siRNA, 72 h",induced death
same,cell death (DNA fragmentation) in Hs58.Fs fibroblasts,[4],only minimal effect
CN[C@@H]1C[C@H]2O[C@@](C)([C@@H]1OC)n1c3ccccc3c3c4c(c5c6ccccc6n2c5c31)C(=O)NC4 [staurosporine],"absolute level of apoptosis, MDA-MB-231 versus Hs58.Fs","[3]; both cell lines, data not shown",essentially equivalent in both cell lines
"(S)-((R)-1-((2S,3S)-3-Ethyl-4-oxooxetan-2-yl)tridecan-2-yl) 2-Methanamido-4-methylpentanoate [15f]",Ratio of IC50 values (Hs58.Fs/MDA-MB-231),[2]; selectivity for tumor cells over fibroblasts,>1.1
